Test results taken from ChEMBL document CHEMBL4270591, “Exploitation of new chalcones and 4H-chromenes as agents for cancer treatment” (Eur J Med Chem, 2018).
The source made the active and inactive calls. The calls are words filed in the database; no cut-off is given here.

Tests used:
MCF7 [1] = experiment: Anticancer activity against human MCF7 cells assessed as cell viability at 10 uM after 72 hrs by sulforhodamine B assay relative to control; type: functional; conditions: MCF7, 72 h, read-out: Activity
MCF7 [2] = experiment: Anticancer activity against human MCF7 cells assessed as cell viability at 30 uM after 72 hrs by sulforhodamine B assay relative to control; type: functional; conditions: MCF7, 72 h, read-out: Activity
Hs-578T [3] = experiment: Anticancer activity against human Hs 578T cells assessed as cell viability at 10 uM after 72 hrs by sulforhodamine B assay relative to control; type: functional; conditions: read-out: Activity
Hs-578T [4] = experiment: Anticancer activity against human Hs 578T cells assessed as cell viability at 30 uM after 72 hrs by sulforhodamine B assay relative to control; type: functional; conditions: read-out: Activity
[5] = Cytotoxicity against human MCF10A cells assessed as cell viability at 10 uM after 72 hrs by sulforhodamine B assay relative to control; type: cell-based, MCF-10A; conditions: read-out: Activity
[6] = Cytotoxicity against human MCF10A cells assessed as cell viability at 30 uM after 72 hrs by sulforhodamine B assay relative to control; type: cell-based, MCF-10A; conditions: read-out: Activity
MCF7 [7] = experiment: Anticancer activity against human MCF7 cells after 72 hrs by sulforhodamine B assay; type: functional, cell-based; conditions: MCF7, 72 h
Procedure, shortened: (§1)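 Cells seeded at 3000 cells/100 µL per well, left to adhere overnight (18-20 h), then exposed to a range of compound concentrations for 72 h. Vehicle control was 0.5% DMSO. Cytotoxicity was read by sulforhodamine B at 490 nm, with 690 nm as background. IC50 came from sigmoidal variable-slope nonlinear regression on log-transformed data, from at least three independent experiments, each in triplicate.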

Hs-578T [8] = experiment: Anticancer activity against human Hs 578T cells after 72 hrs by sulforhodamine B assay; type: functional, cell-based; procedure, shortened: as §1
MCF-10A [9] = experiment: Cytotoxicity against human MCF10A cells after 72 hrs by sulforhodamine B assay; type: cell-based; procedure, shortened: as §1
MCF7 [10] = experiment: Antimigratory activity against human MCF7 cells assessed as reduction in cell migration at half IC50 to IC50 after 12 to 48 hrs by microscopy based wound healing assay; type: functional
Procedure, shortened: (§2)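 Wound healing: MCF-7 cells plated at 9.0 × 10^5 per 2 mL and grown overnight to confluence. Two scratches made with a pipette tip, then wash with PBS. Treatment at IC50 or ½ IC50, or 0.5% DMSO. Four positions per wound were imaged at 0, 12, 24 and 48 h at 100x. Migration distances were measured and normalised to control. Three independent experiments.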

MCF7 [11] = experiment: Antiproliferative activity against human MCF7 cells at half IC50 to IC50 after 24 to 48 hrs by Brdu incorporation assay; type: functional, cell-based
Procedure, shortened: (§3)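 Labelling with 20 µM BrdU (final) for 6 h. FixDenat 30 min, then anti-BrdU-POD 90 min at room temperature. Substrate colour for 5-10 min, stopped with H2SO4, absorbance at 450 nm (reference 690 nm). Cell-free blanks included. At least three independent experiments in triplicate.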

MCF7 [12] = experiment: Induction of apoptosis in human MCF7 cells at IC50 after 48 hrs by Annexin-V-FITC/propidium iodide staining based flow cytometry; type: functional, cell-based
Procedure, shortened: (§4)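 Floating and adherent cells were pooled and resuspended in binding buffer. Staining with FITC-annexin V and PI for 15 min at room temperature in the dark, followed by flow cytometry quadrant analysis normalised to untreated cells. Two independent experiments, triplicates within each.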

MCF7 [13] = experiment: Induction of apoptosis in human MCF7 cells assessed as increase in cleaved PARP level at IC50 after 24 hrs by Western blot analysis; type: functional, cell-based
Procedure, shortened: (§5)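 MCF-7 cells at 70-80% confluence were treated at IC50 or with 0.5% DMSO for 24 h. Lysis in Tris/NaCl/EDTA buffer with NP-40, Triton X-100, phosphatase and protease inhibitors. 20 µg protein run on 12% SDS-PAGE and transferred to nitrocellulose. Probed overnight at 4 °C with anti-PARP (1:500) or anti-BIM (1:1000), then HRP secondaries and chemiluminescence. At least two independent experiments.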

MCF7 [14] = experiment: Induction of apoptosis in human MCF7 cells assessed as increase in Bim level at IC50 after 24 hrs by Western blot analysis; type: functional, cell-based; procedure, shortened: as §5
MCF7 [15] = experiment: Cell cycle arrest in human MCF7 cells at IC50 after 48 hrs by propidium iodide staining based flow cytometry; type: functional
Procedure, shortened: (§6)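 MCF-7 cells seeded at 2.5×10^5 per well and grown overnight. […] Cells fixed in 70% ethanol for at least 30 min at 4 °C, then stained with PI (50 µg/mL) plus RNase A and Triton X-100 for 1 h in the dark at […]. Flow cytometry with 488 nm excitation gave the phase distribution. Two independent biological replicates.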

MCF7 [16] = experiment: Induction of microtubule disruption in human MCF7 cells at IC50 after 12 hrs by DAPI staining based microscopic analysis; type: cell-based
Procedure, shortened: (§7)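 MCF-7 cells seeded at 2.0×10^5 per well and incubated overnight. Treatment at IC50 for 12 h, with 0.5% DMSO vehicle and paclitaxel (2 µM) as reference. Fixation in methanol for 20 min at -20 °C and blocking in 5% BSA. β-tubulin antibody (1:200) for 2 h, fluorescent secondary for 1 h, and DAPI nuclear counterstain. Confocal imaging with a 60x oil objective, 405/488 nm excitation.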

MCF7 [17] = experiment: Antiproliferative activity against human MCF7 cells after 72 hrs in presence of doxorubicin by sulforhodamine B assay; type: functional, cell-based; conditions: MCF7, 72 h
MCF-10A [18] = experiment: Cytotoxicity against human MCF10A cells after 72 hrs in presence of doxorubicin by sulforhodamine B assay; type: cell-based
[19] = Selectivity index, ratio of IC50 for human MCF10A cells in presence of doxorubicin to IC50 for human MCF7 cells in presence of doxorubicin; type: toxicity; conditions: MCF10A cells and MCF7 cells, read-out: Ratio IC50
MCF7 [20] = experiment: Induction of apoptosis in human MCF7 cells assessed as decrease in Bcl-xL level at IC50 after 48 hrs by Western blot analysis
MCF7 [21] = experiment: Antiproliferative activity against human MCF7 cells at IC50 after 48 hrs by Brdu incorporation assay relative to control; type: functional; procedure, shortened: as §3
MCF7 [22] = experiment: Induction of apoptosis in human MCF7 cells assessed as increase in early apoptotic cells at IC50 after 48 hrs by Annexin-V-FITC/propidium iodide staining based flow cytometry; type: functional, cell-based; procedure, shortened: as §4
MCF7 [23] = experiment: Induction of apoptosis in human MCF7 cells assessed as increase in late apoptotic cells at IC50 after 48 hrs by Annexin-V-FITC/propidium iodide staining based flow cytometry; type: functional, cell-based; procedure, shortened: as §4
MCF7 [24] = experiment: Cell cycle arrest in human MCF7 cells assessed as DNA fragmentation at IC50 after 48 hrs by propidium iodide staining based flow cytometry; type: functional; procedure, shortened: as §6
MCF7 [25] = experiment: Cell cycle arrest in human MCF7 cells assessed as accumulation at sub-G0/G1 phase at IC50 after 48 hrs by propidium iodide staining based flow cytometry; type: functional; procedure, shortened: as §6
MCF7 [26] = experiment: Antimigratory activity against human MCF7 cells assessed as reduction in cell migration at half IC50 to IC50 after 48 hrs by microscopy based wound healing assay relative to control; type: functional; design: scale not given: the % may be the effect or the level left; procedure, shortened: as §2
MCF7 [27] = experiment: Cell cycle arrest in human MCF7 cells assessed as accumulation at G2/M phase at IC50 after 48 hrs by propidium iodide staining based flow cytometry; type: functional; procedure, shortened: as §6
MCF7 [28] = experiment: Cell cycle arrest in human MCF7 cells assessed as reduction in G0/G1 population at IC50 after 48 hrs by propidium iodide staining based flow cytometry; type: functional; procedure, shortened: as §6
MCF7 [29] = experiment: Induction of microtubule disruption in human MCF7 cells assessed as cell detachment at IC50 after 12 hrs by DAPI staining based microscopic analysis; procedure, shortened: as §7
MCF7 [30] = experiment: Induction of microtubule disruption in human MCF7 cells assessed as cell shrinkage at IC50 after 12 hrs by DAPI staining based microscopic analysis; procedure, shortened: as §7
MCF7 [31] = experiment: Induction of microtubule disruption in human MCF7 cells assessed as cell rounding at IC50 after 12 hrs by DAPI staining based microscopic analysis; procedure, shortened: as §7
MCF7 [32] = experiment: Induction of microtubule disruption in human MCF7 cells assessed as nuclei contraction at IC50 after 12 hrs by DAPI staining based microscopic analysis; type: cell-based
MCF7 [33] = experiment: Induction of microtubule disruption in human MCF7 cells assessed as nuclei condensation at IC50 after 12 hrs by DAPI staining based microscopic analysis; type: cell-based
MCF7 [34] = experiment: Inhibition of beta-tubulin polymerization in human MCF7 cells assessed as increase in beta-tubulin levels at IC50 after 24 hrs by Western blot analysis; type: cell-based

Row | SMILES | viability at 10 µM (MCF7 [1]) | viability at 30 µM (MCF7 [2]) | viability at 10 µM (Hs-578T [3]) | viability at 30 µM (Hs-578T [4]) | viability at 72 h, 10 µM [5] | viability at 72 h, 30 µM [6] | IC50 (MCF7 [7]) | IC50 (Hs-578T [8]) | IC50 (MCF-10A [9]) | Activity (MCF7 [10]) | Activity (MCF7 [12]) | Activity (MCF7 [13]) | Activity (MCF7 [14]) | Activity (MCF7 [15]) | Activity (MCF7 [16]) | IC50 (MCF7 [17]) | IC50 (MCF-10A [18]) | selectivity ratio [19] | Activity (MCF7 [20]) | Activity (MCF7 [21]) | further results
1 | O=C(/C=C/c1cc(Br)ccc1O)c1ccc(Br)cc1 | 28.7% | 28.3% | 63.5% | 124% | 32.8% | 47.6% | 3.82 µM | 5.88 µM | 29.3 µM | inactive | inactive | Active | Active | inactive | inactive | 0.28 µM | 15.1 µM | 53 | Active |  | Activity (MCF7 [11]): inactive
2 | Cc1ccc(C(=O)/C=C/c2cc(Cl)ccc2O)cc1 | 36.8% | 27.7% | 66.3% | 70.5% | 33.5% | 51.1% | 3.98 µM | 4.8 µM | 24.2 µM | inactive | inactive | Active | Active | inactive | inactive | 0.27 µM | 1.1 µM | 3.07 | Active | >50% | 
3 | COc1cccc(C(=O)/C=C/c2cc(Br)ccc2O)c1 | 26.9% | 28.3% | 38.5% | 55.8% | 33.8% | 66.3% | 5.07 µM | 7.27 µM | 40.6 µM | inactive |  | Active | Active |  | inactive | 0.42 µM | > 60 µM | > 142 | Active | >50% | Activity (MCF7 [22]): Active; Activity (MCF7 [23]): Active; Activity (MCF7 [24]): Active; Activity (MCF7 [25]): Active
4 | COc1cccc(C(=O)CC2C(C#N)=C(N)Oc3c(OC)cc(Br)cc32)c1 (centres undefined) | 55.9% | 33.9% | 46.1% | 83.3% | 32.3% | 46.3% | 3.65 µM | 4.52 µM | 18.9 µM |  |  | Active | Active |  |  | 0.11 µM | 1.58 µM | 13.4 | Active | 20% | Activity (MCF7 [26]): 50%; Activity (MCF7 [22]): Active; Activity (MCF7 [23]): Active; Activity (MCF7 [27]): Active; Activity (MCF7 [28]): Active; Activity (MCF7 [29]): Active; Activity (MCF7 [30]): Active; Activity (MCF7 [31]): Active; Activity (MCF7 [32]): Active; Activity (MCF7 [33]): Active; inhibition (MCF7 [34]): Active
